According to ChEMBL document CHEMBL2203058, “Isolation of steroidal glycosides from the Caribbean sponge Pandaros acanthifolium” (J Nat Prod, 2012):
Calls of active or inactive are those of the source. No cut-off for these calls is given here.

Assays:
U-373MG ATCC [1] = test: (§1) Antioxidant activity in human U373 cells assessed as increase of antioxidant response element-mediated phase 2 protein expression at 25 ug/ml after 24 hrs by luciferase reporter gene assay relative to control; type: functional
In short: (§2)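 U373 astrocytoma cells stably carrying firefly luciferase under ARE control, grown in DMEM with 10% FCS and antibiotics. 5 × 10^4 cells/well seeded in quadruplicate, exposed 24 h to 25, 10, 5 or 2.5 μg/mL glycoside, then luciferase read. Controls: mock-treated and DMSO 0.25% v/v. Activity expressed as fold change versus 25 μM tert-butylhydroquinone; >2-fold over TBHQ scored a hit.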

[2] = Cytotoxicity against human U373 cells; type: cell-based; details: u-373mg atcc
In short: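 Viability measured by MTT tetrazolium reduction in parallel reporter U373 cultures under the reporter assay conditions: 24 h with 25, 10, 5 or 2.5 μg/mL glycoside, quadruplicate wells.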

U-373MG ATCC [3] = test: Cytoprotective activity in H2O2-stimulated human U373 cells assessed as increase of SOD activity treated 24 hrs before H2O2 stimulation measured after 24 hrs; type: functional, cell-based
In short: (§3)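 U373 cells at 2 × 10^4/well in quadruplicate, pretreated 24 h with 25, 10, 5 or 2.5 μg/mL glycoside. Media replaced with fresh media containing glycoside plus 300 μM H2O2 for 24 h more. Cells PBS-washed, lysed by three freeze–thaw cycles, centrifuged; SOD (WST-1/xanthine oxidase inhibition, […], against SOD standard curve) or GPx measured by colorimetric kits.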

U-373MG ATCC [4] = test: Antioxidant activity in human U373 cells assessed as increase of antioxidant response element-mediated phase 2 protein expression after 24 hrs by luciferase reporter gene assay; type: functional, cell-based; in short: as §2
[5] = Antioxidant activity in human U373 cells assessed as increase of antioxidant response element-mediated phase 2 protein expression after 24 hrs by luciferase reporter gene assay relative to TBHQ; type: functional, U-373MG ATCC; in short: as §2
U-373MG ATCC [6] = test: Cytoprotective activity in H2O2-stimulated human U373 cells assessed as increase of glutathione peroxidase activity treated 24 hrs before H2O2 stimulation measured after 24 hrs; type: functional, cell-based; in short: as §3
[7] = test system: xenobiotic response element (XRE)-mediated transcriptional activity; test: Toxicity in human U373 cells assessed as effect on xenobiotic response element-mediated activity at 2.5 to 25 ug/ml after 24 hrs by luciferase reporter gene assay; type: cell-based, U-373MG ATCC; details: read-out: FC
In short: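 XRE counterscreen: U373 astrocytoma cells stably carrying a luciferase cassette driven by the xenobiotic response element, grown in DMEM with 10% FCS and antibiotics. 5 × 10^4 cells/well in quadruplicate, 24 h with 25, 10, 5 or 2.5 μg/mL glycoside, then luciferase activity measured. Mock and DMSO (0.25% v/v) controls.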

U-373MG ATCC [8] = test: Cytoprotective activity in human U373 cells assessed as effect of H2O2-stimulated lipid peroxidation assay at 2.5 to 25 ug/ml treated 24 hrs before H2O2 stimulation measured after 24 hrs by TBARS assay; type: functional, cell-based
In short: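 U373 cells at 2 × 10^4/well in quadruplicate, 24 h pretreatment with 25, 10, 5 or 2.5 μg/mL glycoside, then 24 h in fresh media with glycoside and 300 μM H2O2. PBS-washed cells lysed by freeze–thaw; uncentrifuged lysate assayed for TBARS (MDA–TBA adduct, A532), calibrated with MDA 0–100 nmol/mL, reported as MDA equivalents. Mock and 0.25% DMSO controls.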

[9] = as §1; type: functional, U-373MG ATCC; in short: as §2
U-373MG ATCC [10] = test: Cytoprotective activity in H2O2-stimulated human U373 cells assessed as increase of SOD activity at 2.5 to 25 ug/ml treated 24 hrs before H2O2 stimulation measured after 24 hrs; type: functional, cell-based; in short: as §3
U-373MG ATCC [11] = test: Cytoprotective activity in H2O2-stimulated human U373 cells assessed as increase of glutathione peroxidase activity at 2.5 to 25 ug/ml treated 24 hrs before H2O2 stimulation measured after 24 hrs; type: functional, cell-based; in short: as §3

Compound	Activity (U-373MG ATCC [1])	Activity [2]	Activity (U-373MG ATCC [3])	Activity (U-373MG ATCC [4])	fold change (FC) [5]	Activity (U-373MG ATCC [6])	fold induction at 24 h [7]	Activity (U-373MG ATCC [8])	fold change (FC) [9]	Activity (U-373MG ATCC [10])	Activity (U-373MG ATCC [11])
CC(C)(C)c1cc(O)ccc1O	Active	–	–	–	–	–	–	–	–	–	–
CC(=O)O[C@H]1[C@@H](O[C@@H]2O[C@@H](C)[C@H](O)[C@@H](O)[C@H]2O)[C@H]2[C@@H]3CC[C@H]4C[C@@H](O[C@H]5O[C@@H](CO)[C@H](O)[C@@H](O)[C@@H]5O[C@@H]5O[C@@H](C)[C@H](O)[C@@H](O)[C@H]5O)CC[C@]4(C)[C@H]3CC[C@]2(C)[C@H]1[C@H](C)CCCC(C)C [ACANTHIFOLIOSIDE G]	–	Non-toxic	Dose-dependent effect	Dose-dependent effect	2	Dose-dependent effect	> 2	inactive	2.27	–	–
CC[C@H](C(C)C)[C@@H](O)C[C@@H](C)[C@H]1[C@@H](OC(C)=O)[C@@H](O[C@@H]2O[C@@H](C)[C@H](O)[C@@H](O)[C@H]2O)[C@H]2[C@@H]3CC=C4C[C@@H](O[C@H]5O[C@@H](CO)[C@H](O)[C@@H](O)[C@@H]5O[C@@H]5O[C@@H](C)[C@H](O)[C@@H](O)[C@H]5O)CC[C@]4(C)[C@H]3CC[C@@]21C [ACANTHIFOLIOSIDE J]	–	–	–	–	–	–	–	–	1.52	Active	Active
